SMILES strings stand for the structures.

Relative uptake and IC50 data for 24 compounds are collected here from ChEMBL document CHEMBL1128222, “Novel inhibitors for multidrug resistance: 1,3,5-triazacycloheptanes” (J Med Chem, 1995).

The test system of experiment [1] is P388/ADR. Put plainly: In vitro relative vinblastin uptake into P388/ADR (murine leukemia/multidrug resistant) cells following 10 uM treatment. Format: functional, Mus musculus. Put shortly:
(§1)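 10^6 P388/S or P388/ADR cells in 1 mL of 20 mM Hepes-buffered medium, pH 7.4. They are incubated with 4.6 kBq [3H]vinblastine with or without 10 μM compound (DMSO final 1%) at 37 °C for 30 min. Cells are then chilled, pelleted at 2 °C and washed twice in cold PBS. They are solubilized in NaOH and counted. The value is uptake relative to untreated cells.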

For experiment [2], the system named is P388/S. The experiment can be described thus: In vitro relative vinblastin uptake into P388/s (murine leukemia) cells following 10 uM treatment. Format: functional, Mus musculus. Put shortly: as §1
The subject of experiment [3] is P388/S. The experiment can be described thus: Evaluation of inhibitory activity against drug sensitive P388 cells (P388/S) cells. Format: functional, cell-based. As to conditions: Mus musculus. Put shortly: (§2)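 P388/S and P388/ADR murine leukemia cells are maintained by weekly intraperitoneal passage in female CDF1 mice. For the assay they are seeded at 10^5 cells/mL in RPMI-1640 with 10% FCS, 20 μM β-mercaptoethanol and 100 μg/mL kanamycin. Vinblastine is given with or without modulator (0–5.0 μM; DMSO final 0.25%) for 48 h. Growth is read by MTT and vinblastine IC50 is reported.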

In experiment [4] the test system is P388/ADR. Put plainly: Evaluation of inhibitory activity against multidrug resistant P388 cells (P388/ADR) cells. Format: functional, cell-based, Mus musculus. As to conditions: Mus musculus, P388/ADR. The gist of the method: as §2

For the compound `O=C1NC(=S)N(Cc2cccc(Cl)c2)CCN1Cc1cccc(Cl)c1`, the Relative uptake in the experiment with P388/ADR [1] is given as 6.14; in the experiment with P388/S [2] it was 1.26.
For `COc1ccc(CN2CCN(Cc3ccc(OC)c(OC)c3)C(SC)=NC2=O)cc1OC` the same measures were 1.14 and 1.04.
Take `O=C1NC(=O)N(Cc2ccc(Cl)cc2)CCCN1Cc1ccc(Cl)cc1`: the Relative uptake was found to be 2.86 in the experiment with P388/ADR [1] and 1.17 with P388/S [2].
For `O=C1NC(=O)N(Cc2cccc(Cl)c2)CCN1Cc1cccc(Cl)c1` the same measures were 1.05 and 1.2.
For `CSC1=NC(=S)N(Cc2ccccc2)CCN1Cc1ccccc1` the same measures were 3.44 and 1.19.
For `O=C1NC(=O)N(Cc2ccc(Cl)cc2)CCN1Cc1ccc(Cl)cc1`, in that order: 3.44 and 1.22.
As to `COc1ccc(CN2CCN(Cc3ccc(OC)c(OC)c3)C(=O)NC2=O)cc1OC`, the values for the Relative uptake in the experiment on P388/ADR [1] and in the experiment with P388/S [2] were 1.16 and 0.93, respectively.
On to `CO[C@@]12[C@H](COC(N)=O)C3=C(C(=O)C(C)=C(N)C3=O)N1C[C@@H]1N[C@@H]12` [MITOMYCIN], for which the IC50 came to 48 nM with P388/S [3] and 535 nM in the experiment on P388/ADR [4].
For the compound `S=C1NC(=S)N(Cc2ccccc2)CCN1Cc1ccccc1`, the figures for the Relative uptake in the experiment with P388/ADR [1] and with P388/S [2] were 4.16 and 1.26, respectively.
For `COc1ccc(CN2CCN(Cc3ccc(OC)c(OC)c3)C(=S)NC2=O)cc1OC` the same measures were 2.36 and 1.14.
Consider `COc1cccc2c1C(=O)c1c(O)c3c(c(O)c1C2=O)C[C@@](O)(C(=O)CO)C[C@@H]3O[C@H]1C[C@H](N)[C@H](O)[C@H](C)O1` [DOXORUBICIN], for which the IC50 in the experiment on P388/S [3] was 19 nM; in the experiment on P388/ADR [4] it was 360 nM.
With `O=C1NC(=O)N(Cc2ccccc2)CCCN1Cc1ccccc1`, the Relative uptake in the experiment on P388/ADR [1] amounted to 1.78; in the experiment with P388/S [2] it was 0.93.
For `O=C1NC(=O)N(Cc2ccccc2)CCN1Cc1ccccc1`, in that order: 1.41 and 1.09.
For `O=C1NC(=S)N(Cc2ccc(Cl)cc2)CCN1Cc1ccc(Cl)cc1` the same measures were 5.35 and 1.3.
For `Clc1ccc(CNCCNCc2ccc(Cl)cc2)cc1` the same measures were 2.62 and 1.04.
Take `O=C1NC(=O)N(Cc2cccc(Cl)c2)CCCN1Cc1cccc(Cl)c1`: the Relative uptake in the experiment with P388/ADR [1] is listed as 2.62; with P388/S [2], 1.12.
On to `S=C1NC(=S)N(Cc2cccc(Cl)c2)CCN1Cc1cccc(Cl)c1`, for which the Relative uptake came out at 5.34 with P388/ADR [1] and 1.34 with P388/S [2].
For `CSC1=NC(=O)N(Cc2cccc(Cl)c2)CCN1Cc1cccc(Cl)c1`, the Relative uptake with P388/ADR [1] is on record as 6.75; in the experiment on P388/S [2] it was 1.16.
On to `COc1ccc(CN2CCCN(Cc3ccc(OC)c(OC)c3)C(=O)NC2=O)cc1OC`, for which the Relative uptake in the experiment with P388/ADR [1] amounted to 1.11; in the experiment with P388/S [2], 1.06.
For `S=C1NC(=S)N(Cc2ccc(Cl)cc2)CCN1Cc1ccc(Cl)cc1` the same measures were 6 and 1.48.
On to `COc1ccc(CN2CCN(Cc3ccc(OC)c(OC)c3)C(=S)NC2=S)cc1OC`, for which the Relative uptake with P388/ADR [1] is on record as 5.26; with P388/S [2] it was 1.21.
For `O=C1NC(=S)N(Cc2ccccc2)CCN1Cc1ccccc1`, in that order: 2.11 and 1.2.
For the compound `COc1ccc(CCN(C)CCCC(C#N)(c2ccc(OC)c(OC)c2)C(C)C)cc1OC` (stereo not drawn) [VERAPAMIL], the Relative uptake in the experiment on P388/ADR [1] is given as 5.7; in the experiment on P388/S [2], 1.02.
For `CSC1=NC(=O)N(Cc2ccccc2)CCN1Cc1ccccc1`, in that order: 2.13 and 1.37.

One may read the IC50 as the concentration that inhibits the measured activity by half. The low end stands for greater potency, the high end for weaker potency.
